According to ChEMBL document CHEMBL3585287, “1-Benzyl-4-phenyl-1H-1,2,3-triazoles improve the transcriptional functions of estrogen-related receptor γ and promote the browning of white adipose” (Bioorg Med Chem, 2015):
Each block holds one compound with its values, some of them ahead of it. Active and inactive are the calls of the source. The calls are words filed in the database; no cut-off is given here.

Key:
[1] = target: T1, Estrogen-related receptor gamma (Homo sapiens) (UniProt P62508); test: Activation of GAL4-DBD-ERRgamma ligand binding domain (unknown origin) expressed in HEK293FT cells at 2 uM incubated for 24 hrs by mammalian two-hybrid reporter gene assay; type: cell-based
T1 sequence (whole entry): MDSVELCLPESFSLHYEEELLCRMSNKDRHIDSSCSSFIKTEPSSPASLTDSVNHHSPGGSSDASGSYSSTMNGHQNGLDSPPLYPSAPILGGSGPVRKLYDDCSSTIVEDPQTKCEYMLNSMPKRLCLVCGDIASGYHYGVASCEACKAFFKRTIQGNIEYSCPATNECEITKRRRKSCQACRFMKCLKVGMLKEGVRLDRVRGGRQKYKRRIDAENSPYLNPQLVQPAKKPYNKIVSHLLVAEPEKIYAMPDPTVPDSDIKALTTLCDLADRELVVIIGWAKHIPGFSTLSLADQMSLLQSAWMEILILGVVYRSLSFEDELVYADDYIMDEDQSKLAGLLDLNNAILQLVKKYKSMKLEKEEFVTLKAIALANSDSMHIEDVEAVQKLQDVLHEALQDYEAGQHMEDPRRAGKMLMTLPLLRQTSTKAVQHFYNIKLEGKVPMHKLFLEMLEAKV
Outline: (§1)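 293FT cells (DMEM, 10% FBS) were seeded at 10,000 cells/well and transfected 18-24 h later with GAL4-DBD-ERRγ-LBD (0.5 ng), pcDNA-PGC-1α (0.5 ng), pFR reporter (25 ng) and pRLTK renilla (3 ng). After 6 h, compound was added at 2 μM for 24 h. Dual luciferase readout, firefly/renilla ratio taken as RLU. Run in triplicate, ≥3 independent experiments.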

[2] = target: T2, Estrogen-related receptor gamma (Mus musculus) (UniProt P62509); test: Increase in ERRgamma mediated transcriptional activity in primary mouse embryonic fibroblasts assessed as increase in ERRalpha mRNA levels at 1 uM by quantitative real time PCR assay
T2 sequence (whole entry): T1 sequence (whole entry)
Outline: (§2)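 MEFs were grown to confluence and held 2 days, then differentiated from day 0 with 5 μg/mL insulin, 1 μM dexamethasone and 0.5 mM IBMX. From day 8, cells received compound in DMEM/10% FBS for 2 more days. Total RNA was extracted with Trizol and reverse transcribed; SYBR qPCR normalized to GAPDH. Mean ± SEM of three independent experiments.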

[3] = target: T2, Estrogen-related receptor gamma (Mus musculus); test: Increase in ERRgamma mediated transcriptional activity in primary mouse embryonic fibroblasts assessed as increase in MCAD mRNA levels at 1 uM by quantitative real time PCR assay; outline: as §2
[4] = target: T2, Estrogen-related receptor gamma (Mus musculus); test: Increase in ERRgamma mediated transcriptional activity in primary mouse embryonic fibroblasts assessed as increase in ATP5b mRNA levels at 1 uM by quantitative real time PCR assay; outline: as §2
[5] = target: T2, Estrogen-related receptor gamma (Mus musculus); test: Increase in ERRgamma mediated transcriptional activity in primary mouse embryonic fibroblasts assessed as increase in SHP mRNA levels at 1 uM by quantitative real time PCR assay; outline: as §2
Mus musculus [6] = test: In vivo induction of white adipose browning in C57BL6 mouse interscapularbrown adipose tissue assessed as increase in UCP1 expression at 20 mg/kg/day, po by immunohistochemistry; type: functional, organism-based; conditions: in the assay text read “subcutaneous white adipose tissue” for “interscapularbrown adipose tissue”
Outline: (§3)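 Male C57BL6 mice (8 weeks) on a high-fat diet (60% energy as fat) were gavaged daily for 4 weeks with 20 mg/kg compound or vehicle (5% alcohol in PBS). Adipose tissues were fixed overnight in 4% formaldehyde, paraffin-sectioned and immunostained for UCP1 (1:1000); UCP1-positive area was quantified. Two independent experiments.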

Mus musculus [7] = test: In vivo induction of white adipose browning in C57BL6 mouse subcutaneous white adipose tissue assessed as increase in UCP1 mRNA expression at 20 mg/kg/day, po by real-time PCR assay; type: functional, organism-based
Outline: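 Male C57BL6 mice (8 weeks) on 60% fat diet received 20 mg/kg compound or vehicle (5% alcohol in PBS) daily by oral gavage for 4 weeks. Subcutaneous white adipose was collected and stored at -80 °C; RNA was analyzed by SYBR qPCR against GAPDH.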

MEF [8] = test: Induction of mitochondrial biogenesis in primary mouse embryonic fibroblasts at 5 uM incubated for 2 days by electron microscopy; type: functional, cell-based
Outline: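 On day 10, MEF-derived white adipocytes were fixed in 2.5% glutaraldehyde for 1 h, post-fixed in 1% osmic acid for 1 h, dehydrated in graded ethanol and embedded in epoxy. Ultrathin sections were stained with uranyl acetate and lead citrate and examined by transmission electron microscopy.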

[9] = target: T2, Estrogen-related receptor gamma (Mus musculus); test: Increase in ERRgamma mediated transcriptional activity in primary mouse embryonic fibroblasts assessed as increase in ATP5b protein levels at 0.5 to 5 uM by Western blotting method
Outline: (§4)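 Differentiated MEF adipocytes were treated with compound from day 8 for 2 days. Cells were lysed in RIPA buffer on ice; 40 μg protein was run on 12% SDS-PAGE and blotted to PVDF. Primary antibodies overnight at 4 °C (UCP1 1:1000, SDH 1:4000, MCAD 1:5000, ATP5b 1:1000, β-actin 1:2000), then HRP secondary for 4 h at 4 °C and ECL detection. Three independent experiments.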

[10] = target: T2, Estrogen-related receptor gamma (Mus musculus); test: Increase in ERRgamma mediated transcriptional activity in primary mouse embryonic fibroblasts assessed as increase in SHP mRNA levels by quantitative real time PCR assay; outline: as §2
[11] = target: T2, Estrogen-related receptor gamma (Mus musculus); test: Increase in ERRgamma mediated transcriptional activity in primary mouse embryonic fibroblasts assessed as increase in MCAD mRNA levels by quantitative real time PCR assay; outline: as §2
[12] = target: T2, Estrogen-related receptor gamma (Mus musculus); test: Increase in ERRgamma mediated transcriptional activity in primary mouse embryonic fibroblasts assessed as increase in MCAD protein levels at 0.5 to 5 uM by Western blotting method; outline: as §4
Mus musculus [13] = test: In vivo induction of white adipose browning in C57BL6 mouse subcutaneous white adipose tissue assessed as increase in UCP1 positive stained area at 20 mg/kg/day, po by immunohistochemistry; type: functional, organism-based; outline: as §3
MEF [14] = test: Induction of mitochondrial biogenesis in primary mouse embryonic fibroblasts assessed as increase in COX2 mRNA expression at 0.5 to 5 uM by quantitative real time PCR assay; type: functional, cell-based; outline: as §2
MEF [15] = test: In vitro induction of white adipose browning in primary mouse embryonic fibroblasts assessed as increase in Prdm16 mRNA expression at 0.5 to 5 uM by real-time PCR assay; type: functional, cell-based; outline: as §2
MEF [16] = test: In vitro induction of white adipose browning in primary mouse embryonic fibroblasts assessed as increase in UCP1 protein expression at 0.5 to 5 uM by Western blot method; type: functional, cell-based; outline: as §4
[17] = target: T2, Estrogen-related receptor gamma (Mus musculus); test: Increase in ERRgamma mediated transcriptional activity in primary mouse embryonic fibroblasts assessed as increase in ERRalpha mRNA levels by quantitative real time PCR assay; outline: as §2
[18] = target: T2, Estrogen-related receptor gamma (Mus musculus); test: Increase in ERRgamma mediated transcriptional activity in primary mouse embryonic fibroblasts assessed as increase in ATP5b mRNA levels by quantitative real time PCR assay; outline: as §2
MEF [19] = test: Increase ERRgamma mRNA levels in primary mouse embryonic fibroblasts at 0.5 to 5 uM by quantitative real time PCR assay; type: functional, cell-based; outline: as §2
[20] = target: T1, Estrogen-related receptor gamma (Homo sapiens); test: Activation of GAL4-DBD-ERRgamma ligand binding domain (unknown origin) expressed in HEK293FT cells incubated for 24 hrs by mammalian two-hybrid reporter gene assay; type: cell-based; outline: as §1
[21] = target: T3, Estrogen-related receptor gamma (Homo sapiens, UniProt P62508); test: Binding affinity to ERRgamma (unknown origin) at 20 degC by isothermal titration calorimetry
T3 sequence (P62508 whole entry): T1 sequence (whole entry)

MEF [22] = test: Induction of mitochondrial biogenesis in primary mouse embryonic fibroblasts assessed as increase in CS mRNA expression at 0.5 to 5 uM by quantitative real time PCR assay; type: functional, cell-based; outline: as §2
MEF [23] = test: Induction of mitochondrial biogenesis in primary mouse embryonic fibroblasts assessed as increase in SDH mRNA expression at 0.5 to 5 uM by quantitative real time PCR assay; type: functional, cell-based; outline: as §2
MEF [24] = test: Induction of mitochondrial biogenesis in primary mouse embryonic fibroblasts assessed as increase in PGC-1alpha mRNA expression at 0.5 to 5 uM by quantitative real time PCR assay; type: functional, cell-based; outline: as §2
MEF [25] = test: Induction of mitochondrial biogenesis in primary mouse embryonic fibroblasts assessed as increase in SDH protein expression at 0.5 to 5 uM by Western blot method; type: functional, cell-based; outline: as §4
MEF [26] = test: In vitro induction of white adipose browning in primary mouse embryonic fibroblasts assessed as increase in UCP1 positive adipocytes by Immunofluorescence staining assay; type: functional, cell-based
Outline: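 MEF-derived adipocytes on coverslips were treated from day 8 for 2 days. They were fixed in 4% formaldehyde, blocked in 5% BSA for 1 h, stained with rabbit anti-UCP1 (1:1000, 4 °C overnight) and then Alexa Fluor 647 secondary (1:200, 1 h), with DAPI nuclei. Imaged by fluorescence microscopy.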

[27] = target: T1, Estrogen-related receptor gamma (Homo sapiens); test: Binding affinity to ERRgamma (unknown origin) assessed as increase in protein melting temperature by CD spectroscopy
Outline: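 Purified ERRγ protein was diluted to 0.2 mg/mL in phosphate buffer and incubated overnight with ligand (200 mM DMSO stock). CD ellipticity was read at 200–260 nm in a 1 mm quartz cuvette. Temperature was stepped 1 °C at a time from 30 to 60 °C to obtain Tm.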

MEF [28] = test: Induction of mitochondrial biogenesis in primary mouse embryonic fibroblasts assessed as increase in CPT1 mRNA expression at 0.5 to 5 uM by quantitative real time PCR assay; type: functional, cell-based; outline: as §2
MEF [29] = test: In vitro induction of white adipose browning in primary mouse embryonic fibroblasts assessed as increase in UCP1 mRNA expression by real-time PCR assay; type: functional, cell-based; outline: as §2
Adipocyte = test: In vitro induction of white adipose browning in mouse white adipocytes differentiated from primary preadipocytes cells of subcutaneous adipose tissue assessed as increase in UCP1 mRNA expression at 1 and 5 uM by real-time PCR assay; type: functional, cell-based
Outline: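 Subcutaneous fat preadipocytes were isolated by 0.1% collagenase I digestion (40 min, 37 °C), filtered and cultured. Differentiation used insulin (5 μg/mL), dexamethasone (1 μM) and IBMX (0.5 mM). From day 8, compound was given in DMEM/10% FBS for 2 days. UCP1 mRNA was measured by SYBR qPCR against GAPDH.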

- fold change (FC) [1]: 2.56
Compound: Oc1ccc(-c2cn(Cc3ccc(-c4ccccc4)cc3)nn2)cc1O

- fold change (FC) [1]: 2.4
Compound: CC(C)c1ccccc1Cn1cc(-c2ccc(O)c(O)c2)nn1

- fold change (FC) [1]: 1.43
Compound: Oc1ccc(-c2cn(Cc3ccccc3)nn2)cc1O

- Activity [2]: inactive
- Activity [3]: inactive
- Activity [4]: inactive
- fold change (FC) [1]: 1.1
- Activity [5]: inactive
Compound: CC(C)c1ccc(Cn2cc(-c3ccccc3O)nn2)cc1

- fold change (FC) [1]: 1.31
Compound: CC(C)c1ccc(Cn2cc(-c3ccccc3)nn2)cc1

- Activity [9]: Active
- Activity [10]: Dose-dependent effect
- Activity [11]: Dose-dependent effect
- Activity [12]: Active
- Activity [17]: Dose-dependent effect
- Activity [18]: Dose-dependent effect
- fold change (FC) [1]: 4.98
- Activity [20]: Dose-dependent effect
- Kd [21]: 46 µM
- ΔTm [27]: 0.7 °C
Compound: CC(C)c1ccc(Cn2cc(-c3ccc(O)c(O)c3)nn2)cc1
- Activity (Mus musculus [6]): Active
- Activity (Mus musculus [7]): Active
- Activity (MEF [8]): Active
- Activity (Mus musculus [13]): Active
- Activity (MEF [14]): Active
- Activity (MEF [15]): Active
- Activity (MEF [16]): Active
- Activity (MEF [19]): Active
- Activity (MEF [22]): Active
- Activity (MEF [23]): Active
- Activity (MEF [24]): Active
- Activity (MEF [25]): Active
- Activity (MEF [26]): Active
- Activity (MEF [28]): Active
- Activity (MEF [29]): Dose-dependent effect
- Activity (Adipocyte): Active

- fold change (FC) [1]: 2.21
Compound: CC(C)c1ccc(Cn2cc(-c3cccc(O)c3)nn2)cc1

- fold change (FC) [1]: 1.85
Compound: CC(C)c1ccc(/C=N/NC(=O)c2ccc(O)cc2)cc1

- fold change (FC) [1]: 1.69
Compound: CC(C)c1ccc(Cn2cc(-c3ccc(O)cc3)nn2)cc1

- fold change (FC) [1]: 3.32
Compound: CC(C)c1cccc(Cn2cc(-c3ccc(O)c(O)c3)nn2)c1

- fold change (FC) [1]: 2.9
Compound: Cc1ccc(Cn2cc(-c3ccc(O)c(O)c3)nn2)cc1

- fold change (FC) [1]: 4.18
Compound: CC(C)(C)c1ccc(Cn2cc(-c3ccc(O)c(O)c3)nn2)cc1
